Measured values taken from ChEMBL document CHEMBL1177882, “Novel bisstyryl derivatives of bakuchiol: targeting oral cavity pathogens” (2010).
Values after ≈ are worked out from the molar mass of the structure shown. Active and inactive are the calls of the source. No cut-off for these calls is given here.

Assays:
Streptococcus mutans [1] = test: Antibacterial activity against Streptococcus mutans ATCC 25175 assessed as decrease in cell viability at 2 time MIC after 60 mins by serial dilution method relative to control; assay type: functional
In short: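 S. mutans suspension from an 18 h culture (~1 × 10^9 cfu/ml) diluted 1:20 into phosphate buffer containing compound at 2 × MIC. Incubated 60 min at 37 °C, then serially diluted in saline and plated on BHI agar. Colonies counted after 48 h at 37 °C in 5% CO2; viability given as CFU/ml relative to untreated cells.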

Streptococcus mutans [2] = test: Antibacterial activity against Streptococcus mutans ATCC 25175 after 24 hrs by broth microdilution method; details: ATCC 25175, 24 h
Prevotella intermedia [3] = test: Antibacterial activity against Prevotella intermedia ATCC 25611 after 48 hrs by broth microdilution method; assay type: functional; details: ATCC 25611, 48 h
In short: (§1)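 Broth microdilution MIC for obligate anaerobes, run in their growth media (Wilkins–Chalgren for F. nucleatum and P. intermedia; supplemented Todd Hewitt broth for P. gingivalis). Inoculum suspended in Brucella broth, final 5 × 10^6 cfu/ml. Twofold dilutions, final 0.12–128 µg/ml. Incubated anaerobically (90% N2/5% H2/5% CO2) at 37 °C for 48 h; MIC is the lowest concentration without turbidity.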

Actinomyces viscosus [4] = test: Antibacterial activity against Actinomyces viscosus ATCC 15987 after 24 hrs by broth microdilution method; details: ATCC 15987, 24 h
Streptococcus mutans [5] = test: Antibacterial activity against Streptococcus mutans ATCC 25175 assessed as inhibition of biofilm formation after 18 hrs; assay type: functional
In short: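 Single-species S. mutans biofilm grown in flat-bottom polystyrene wells, BHI with 2% sucrose, 6 × 10^7 cfu/ml final, compound twofold 0.12–128 µg/ml, 18 h at 37 °C in 5% CO2. Wells rinsed with PBS pH 7.2, methanol-fixed, stained with 0.1% crystal violet, eluted in 95% ethanol, A595 read. % inhibition relative to untreated control; MBIC50 is the lowest concentration giving ≥50% inhibition.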

Streptococcus mutans [6] = test: Antibacterial activity against Streptococcus mutans ATCC 25175 assessed as 280 nm absorbing material release at 2 time MIC after 60 mins by spectrophotometric analysis; assay type: functional, organism-based
In short: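 S. mutans prepared in 50 mmol/l phosphate pH 7.1 (~1 × 10^9 cfu/ml) was exposed to compound at 2 × MIC for 60 min at 37 °C. Supernatant taken after centrifugation (10,000 g, 10 min) and read at A280. Release is expressed as % of a total-release control made by lysozyme treatment (100 µg/ml, 60 min, 37 °C) plus sonication.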

Porphyromonas gingivalis [7] = test: Antibacterial activity against Porphyromonas gingivalis ATCC 33277 after 48 hrs by broth microdilution method; assay type: functional; details: ATCC 33277, 48 h; in short: as §1
Streptococcus mutans [8] = test: Antibacterial activity against Streptococcus mutans ATCC 25175 assessed as increase of cell membrane permeability at 2 time MIC after 60 mins propidium iodide staining by flow cytometry; assay type: functional, organism-based
In short: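 Overnight BHI culture of S. mutans washed into 50 mmol/l sodium phosphate pH 7.1 (~1 × 10^9 cfu/ml), diluted 1:20 into buffer with compound at 2 × MIC. Incubated 60 min at room temperature; aliquots diluted in buffer and stained with propidium iodide at 10 µg/ml final on ice. The percentage of PI-stained cells was measured by flow cytometry.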

Streptococcus sanguinis [9] = test: Antibacterial activity against Streptococcus sanguinis ATCC 10556 after 48 hrs by broth microdilution method; assay type: functional; details: ATCC 10556, 48 h
Streptococcus mutans [10] = test: Antibacterial activity against Streptococcus mutans ATCC 25175 after 48 hrs by broth microdilution method; assay type: functional; details: ATCC 25175, 48 h
Actinomyces viscosus [11] = test: Antibacterial activity against Actinomyces viscosus ATCC 15987 after 48 hrs by broth microdilution method; assay type: functional; details: ATCC 15987, 48 h
Streptococcus sanguinis [12] = test: Antibacterial activity against Streptococcus sanguinis ATCC 10556 after 24 hrs by broth microdilution method; details: ATCC 10556, 24 h
Fusobacterium nucleatum [13] = test: Antibacterial activity against Fusobacterium nucleatum ATCC 10953 after 48 hrs by broth microdilution method; assay type: functional; details: ATCC 10953, 48 h; in short: as §1
Prevotella intermedia [14] = test: Ratio of compound MIC to bakuchiol MIC for Prevotella intermedia ATCC 25611; assay type: functional
Streptococcus sanguinis [15] = test: Ratio of compound MIC to bakuchiol MIC for Streptococcus sanguinis ATCC 10556; assay type: functional
Streptococcus mutans [16] = test: Ratio of compound MIC to bakuchiol MIC for Streptococcus mutans ATCC 25175; assay type: functional
Fusobacterium nucleatum [17] = test: Ratio of compound MIC to bakuchiol MIC for sFusobacterium nucleatum ATCC 10953; assay type: functional
Porphyromonas gingivalis [18] = test: Ratio of compound MIC to bakuchiol MIC for Porphyromonas gingivalis ATCC 33277; assay type: functional
Actinomyces viscosus [19] = test: Ratio of compound MIC to bakuchiol MIC for Actinomyces viscosus ATCC 15987; assay type: functional

| SMILES | MIC (Streptococcus mutans [2]) [µg/mL] | MIC (Prevotella intermedia [3]) [µg/mL] | MIC (Actinomyces viscosus [4]) [µg/mL] | MIC (Porphyromonas gingivalis [7]) [µg/mL] | MIC (Streptococcus sanguinis [12]) [µg/mL] | MIC (Fusobacterium nucleatum [13]) [µg/mL] | Activity (Streptococcus mutans [1]) [%] | MBC (Prevotella intermedia [3]) [µg/mL] | MBIC50 (Streptococcus mutans [5]) [µg/mL] | Activity (Streptococcus mutans [6]) | MBC (Porphyromonas gingivalis [7]) [µg/mL] | Activity (Streptococcus mutans [8]) | MBC (Streptococcus sanguinis [9]) [µg/mL] | MBC (Streptococcus mutans [10]) [µg/mL] | MBC (Actinomyces viscosus [11]) [µg/mL] | MBC (Fusobacterium nucleatum [13]) [µg/mL] | other results |
| --- | --- | --- | --- | --- | --- | --- | --- | --- | --- | --- | --- | --- | --- | --- | --- | --- | --- |
| CC(C)=CCCC(C)(/C=C/c1ccc(O)cc1)/C=C/c1ccc(O)cc1 | 0.5 (≈ 1.43 µM) | 0.25 (≈ 0.717 µM) | 0.5 (≈ 1.43 µM) | 0.25 (≈ 0.717 µM) | 0.25 (≈ 0.717 µM) | > 128 | >80 | 1 (≈ 2.87 µM) | 1 | Active | 1 (≈ 2.87 µM) | Active | 1 (≈ 2.87 µM) | 1 (≈ 2.87 µM) | 1 (≈ 2.87 µM) | > 128 |  |
| Oc1cc(Cl)ccc1Oc1ccc(Cl)cc1Cl [TRICLOSAN] | 4 (≈ 13.8 µM) | 1 (≈ 3.45 µM) | 4 (≈ 13.8 µM) | 2 (≈ 6.91 µM) | 4 (≈ 13.8 µM) | 2 (≈ 6.91 µM) |  | 1 (≈ 3.45 µM) |  |  | 2 (≈ 6.91 µM) |  | 4 (≈ 13.8 µM) | 8 (≈ 27.6 µM) | 8 (≈ 27.6 µM) | 2 (≈ 6.91 µM) |  |
| C=C[C@@](C)(/C=C/c1ccc(O)cc1)CCC1OC1(C)C (some centres not stated) | 128 (≈ 470 µM) | 64 (≈ 235 µM) | 64 (≈ 235 µM) | 32 (≈ 117 µM) | 128 (≈ 470 µM) | > 128 |  | 128 (≈ 470 µM) |  |  | 64 (≈ 235 µM) |  | > 128 | > 128 | 128 (≈ 470 µM) | > 128 |  |
| COc1ccc(/C=C/[C@@](C)(/C=C/c2ccc(O)cc2)CCC=C(C)C)cc1 | 1 (≈ 2.76 µM) | 2 (≈ 5.52 µM) | 2 (≈ 5.52 µM) | 0.5 (≈ 1.38 µM) | 2 (≈ 5.52 µM) | 8 (≈ 22.1 µM) | >80 | 4 (≈ 11 µM) | 2 | Active | 1 (≈ 2.76 µM) | Active | 2 (≈ 5.52 µM) | 2 (≈ 5.52 µM) | 2 (≈ 5.52 µM) | 8 (≈ 22.1 µM) | Ratio (Prevotella intermedia [14]): 2; Ratio (Streptococcus sanguinis [15]): 2; Ratio (Streptococcus mutans [16]): 2; Ratio (Fusobacterium nucleatum [17]): 0.25; Ratio (Porphyromonas gingivalis [18]): 2; Ratio (Actinomyces viscosus [19]): 2 |
| C=C[C@@](C)(/C=C/c1ccc(O)c([N+](=O)[O-])c1)CCC=C(C)C | 64 (≈ 212 µM) | 64 (≈ 212 µM) | 128 (≈ 425 µM) | 32 (≈ 106 µM) | 128 (≈ 425 µM) | > 128 |  | 128 (≈ 425 µM) |  |  | 32 (≈ 106 µM) |  | > 128 | 128 (≈ 425 µM) | > 128 | > 128 |  |
| C=C[C@@](C)(/C=C/c1ccc(OC(C)=O)cc1)CCC=C(C)C [ACETYLBAKUCHIOL] | 128 (≈ 429 µM) | 64 (≈ 214 µM) | 32 (≈ 107 µM) | 8 (≈ 26.8 µM) | 16 (≈ 53.6 µM) | > 128 |  | 64 (≈ 214 µM) |  |  | 8 (≈ 26.8 µM) |  | 16 (≈ 53.6 µM) | > 128 | 64 (≈ 214 µM) | > 128 |  |

Second part, led by results:

| MIC (Streptococcus mutans [2]) [µg/mL] | MIC (Prevotella intermedia [3]) [µg/mL] | MIC (Actinomyces viscosus [4]) [µg/mL] | MIC (Porphyromonas gingivalis [7]) [µg/mL] | MIC (Streptococcus sanguinis [12]) [µg/mL] | MIC (Fusobacterium nucleatum [13]) [µg/mL] | SMILES | Activity (Streptococcus mutans [1]) [%] | MBC (Prevotella intermedia [3]) [µg/mL] | MBIC50 (Streptococcus mutans [5]) [µg/mL] | Activity (Streptococcus mutans [6]) | MBC (Porphyromonas gingivalis [7]) [µg/mL] | Activity (Streptococcus mutans [8]) | MBC (Streptococcus sanguinis [9]) [µg/mL] | MBC (Streptococcus mutans [10]) [µg/mL] | MBC (Actinomyces viscosus [11]) [µg/mL] | MBC (Fusobacterium nucleatum [13]) [µg/mL] | other results |
| --- | --- | --- | --- | --- | --- | --- | --- | --- | --- | --- | --- | --- | --- | --- | --- | --- | --- |
| 64 (≈ 237 µM) | 32 (≈ 118 µM) | 32 (≈ 118 µM) | 16 (≈ 59.2 µM) | 32 (≈ 118 µM) | 32 (≈ 118 µM) | C=C[C@@](C)(/C=C/c1ccc(O)cc1)CC/C=C(/C)C=O |  | 64 (≈ 237 µM) |  |  | 16 (≈ 59.2 µM) |  | 64 (≈ 237 µM) | 128 (≈ 473 µM) | 64 (≈ 237 µM) | 64 (≈ 237 µM) |  |
| 1 (≈ 3.9 µM) | 1 (≈ 3.9 µM) | 1 (≈ 3.9 µM) | 1 (≈ 3.9 µM) | 1 (≈ 3.9 µM) | 32 (≈ 125 µM) | C=C[C@@](C)(/C=C/c1ccc(O)cc1)CCC=C(C)C [BAKUCHIOL] | >80 | 2 (≈ 7.8 µM) | 4 | Active | 1 (≈ 3.9 µM) | Active | 2 (≈ 7.8 µM) | 2 (≈ 7.8 µM) | 2 (≈ 7.8 µM) | 64 (≈ 250 µM) |  |
| 2 (≈ 7.62 µM) | 2 (≈ 7.62 µM) | 2 (≈ 7.62 µM) | 1 (≈ 3.81 µM) | 1 (≈ 3.81 µM) | > 128 | CC[C@](C)(CCCC(C)C)CCc1ccc(O)cc1 |  | 4 (≈ 15.2 µM) | 4 |  | 2 (≈ 7.62 µM) |  | 2 (≈ 7.62 µM) | 4 (≈ 15.2 µM) | 4 (≈ 15.2 µM) | > 128 |  |
